ADAM10 inh: human ADAM10 inhibitors, primary screen, biochemical, QFRET, HTS | recombinant ADAM10, EDANS/DABCYL FRET peptide cleavage, 3 h | inhibition, % at 7 µM | 0.62% of 370,000 active;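 active means inhibition above a per-campaign cutoff equal to the mean of compounds falling between control-based bounds plus 3 SD, cut at about 20% in these data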
Target sequence (O14672 214-748 limits assumed): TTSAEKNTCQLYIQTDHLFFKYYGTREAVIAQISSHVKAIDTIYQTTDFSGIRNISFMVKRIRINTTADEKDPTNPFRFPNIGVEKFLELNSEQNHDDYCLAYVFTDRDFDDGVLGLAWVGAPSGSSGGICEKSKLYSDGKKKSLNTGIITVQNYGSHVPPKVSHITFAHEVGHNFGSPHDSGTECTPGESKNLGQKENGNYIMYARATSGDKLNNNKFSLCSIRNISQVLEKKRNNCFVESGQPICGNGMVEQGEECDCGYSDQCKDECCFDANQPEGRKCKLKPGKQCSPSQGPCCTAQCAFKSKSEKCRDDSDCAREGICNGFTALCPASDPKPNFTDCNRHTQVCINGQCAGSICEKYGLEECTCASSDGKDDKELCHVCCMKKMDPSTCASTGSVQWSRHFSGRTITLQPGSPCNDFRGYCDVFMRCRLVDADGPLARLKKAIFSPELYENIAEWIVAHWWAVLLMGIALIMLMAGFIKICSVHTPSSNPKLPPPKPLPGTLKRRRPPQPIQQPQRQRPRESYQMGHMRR
MPTP inh: mitochondrial permeability transition pore inhibitors, primary screen, biochemical, isolated mouse mitochondria, absorbance. Ca2+ swelling absorbance, 30 min. inhibition, % at 10 µM. 1.4% of 360,000 active. AID 602449, 2012;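 active means inhibition of 50% or more, scaled per plate between neutral and stimulator controls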
NR3A LBD binder: binders of NR3A ligand-binding domain, primary screen, biophysical, differential scanning fluorimetry, uHTS. Glutamate receptor ionotropic, NMDA 3A (GRIN3A) ligand-binding domain. NR3A LBD differential scanning fluorimetry, Tm shift; 0% = protein alone, 100% = glycine-bound protein. Tm shift relative to glycine control, % at 25 µM. 2.5% of 340,000 active;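 active means melting temperature shift of at least 10% of the positive control shift, at one fixed dose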
ADAM17 inh: ADAM17 inhibitors, primary screen, biochemical, QFRET | Disintegrin and metalloproteinase domain-containing protein 17 (Homo sapiens), P78536 | 0.83% of 370,000 active | recombinant ADAM17, EDANS/DABCYL FRET peptide cleavage | inhibition, % at 6.95 µM | AID 720648, 2013;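 active means inhibition above the mean of compounds lying between control limits plus 3 SD, set per campaign, cut at about 8.5% in these data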
SKN-1 block: suppressors of acrylamide-induced Pgst-4::GFP reporter in worms, primary screen, SKN-1 inhibitor project, whole organism, uHTS, GFP/RFP fluorescence ratio, strain VP596. C. elegans VP596 Pgst-4::GFP/RFP ratio, 24 h. inhibition, % at 21.8 µM. 0.49% of 360,000 active. AID 624304, 2012;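 active means interference check ratio from 0.5 to 1.5 plus GFP to RFP signal ratio inhibition reaching or exceeding a fixed threshold, cut at about 30% in these data, passing the limit was not always enough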
MT1-MMP act inh: blockers of MT1-MMP proenzyme processing, primary screen, HT1080 RFP-PRO-GFP cells, GFP/RFP fluorescence; GFP/RFP ratio change, % at 20 µM; Matrix metalloproteinase-14 (Homo sapiens), P50281; 0.061% of 360,000 active; AID 651647, 2012; GFP/RFP ratio fluorescence, overnight; percent of plate control window, DMSO zero;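 active means GFP/RFP ratio change of at least 30% with cell ATP level not reduced by more than half and red fluorescence within 50% of control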
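system = RFP-PRO-GFP reporter HT1080 cells | dosing = 20 µM single dose, 1% DMSO | timing = overnight cell settling, then overnight compound exposure, 37 °C, 5% CO2 | read-out basis = GFP/RFP fluorescence ratio | controls = DMSO and RFP-L50D-GFP cell wells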
ADAM10 confirm: human ADAM10 inhibitors, confirmation, biochemical, QFRET, triplicate. shares compounds with ADAM10 inh. ADAM10 QFRET peptide cleavage, EDANS fluorescence. inhibition, % at 6.95 µM. 1% of 2,100 active. AID 743208, 2013;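 active means inhibition above about 20% chosen separately for each screening run, limit read from the data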
ADAM17 counter: ADAM17 inhibitors, counter-screen for ADAM10 exosite inhibitor project, biochemical, QFRET, high throughput | shares compounds with ADAM10 inh | ADAM17 QFRET peptide cleavage, EDANS fluorescence | inhibition, % at 6.95 µM | 0.5% of 2,100 active;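 active means mean triplicate inhibition above the solvent-only control wells' mean plus 3 SD, cut at about 12% in these data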
ADAM10 ctr: ADAM10 inhibitors, counter-screen for ADAM17 exosite inhibitor project, biochemical, FRET, human ADAM10; 47% of 2,900 active; recombinant ADAM10, EDANS/DABCYL FRET peptide cleavage, 3 h; AID 743256, 2014; shares compounds with ADAM17 inh; inhibition, % at 6.95 µM;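 active means mean inhibition over the triplicate runs exceeds the activity threshold set in the earlier primary screen, cut at about 20% in these data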
ADAM17 confirm: ADAM17 inhibitors, hit retest, confirmation, biochemical, QFRET peptide cleavage. inhibition, % at 6.95 µM. recombinant ADAM17, EDANS/DABCYL QFRET peptide cleavage. 65% of 2,900 active. shares compounds with ADAM17 inh;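 active means mean inhibition across replicates above the hit cutoff set in the primary screen, cut at about 8.5% in these data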
Numbers stand for hits; . = inactive; / = not tested or not shown. Rows were chosen to be rich in hits. Some 4.7% of all compounds tested hit in one or more screens of this group.

SMILES	ADAM10 inh	MPTP inh	NR3A LBD binder	ADAM17 inh	SKN-1 block	MT1-MMP act inh	ADAM10 ctr	ADAM17 confirm	others
Cc1ccc(OCCOc2cccc(C=C3C(=O)NC(=O)NC3=O)c2)cc1	.	.	.	9.2	.	.	.	.
Cc1ccc(Cn2nnnc2CN2CCC(n3nnc4cc(C)ccc43)CC2)cc1	.	.	.	9.3	.	/	.	.
CCCC[N+]12CCC(CC1)C(=C(c1ccccc1)c1ccccc1)C2	.	.	.	.	.	.	/	/
CN1C(=O)C(=Cc2ccccc2OCc2ccc(C(=O)O)cc2)C(=O)N(C)C1=O	.	.	.	.	.	.	/	/
CCOc1cc(CNCCc2c[nH]c3ccccc23)cc(Cl)c1OCC	27.2	.	.	14.4	.	.	.	.	ADAM10 confirm=.;ADAM17 counter=.
S=C(NCCc1ccccc1)N1Cc2ccc(Br)cc2-n2nncc2C1	.	.	/	11.3	.	/	24.8	14.4
CCOC(=O)C(O)(c1ccc(NC(=S)NC(=O)c2ccc(Cl)cc2Cl)cc1)C(F)(F)F (configuration not stated)	.	.	.	9.6	.	.	24.4	14.2
C[C@]12CCC(=O)C=C1CC[C@@H]1C2CC[C@]2(C)C(=O)CCC12 (some centres not stated)	.	.	.	9.9	.	.	.	.
COc1ccc(-n2nnnc2C(c2ccccc2OC(F)(F)F)N2CCC(n3c(=O)[nH]c4ccccc43)CC2)cc1 (configuration not stated)	29.7	.	/	10.1	.	.	34.0	20.4	ADAM10 confirm=.;ADAM17 counter=.
CCN1C[C@@]2(COC)C3[C@@H](OC)[C@H]4[C@@H]1[C@@]3(C1C[C@H]3[C@H](OC(C)=O)C1[C@]4(OC(C)=O)C[C@H]3OC)[C@@H](OC)C[C@H]2OC(C)=O (some centres not stated)	/	.	.	/	.	.	/	/
Cc1cc(C)c(NC2=NCCS2)cc1C	.	.	/	.	.	.	/	/
CCN(CC)CCNC(=O)c1c(O)c2ccccc2n(Cc2ccccc2)c1=O	.	.	.	.	.	.	/	/
COC(=O)C1=C(c2cccc(OCc3ccccc3)c2)C[C@@H]2CC[C@H]1N2C(=O)NCc1cccc(OC)c1	.	.	.	.	.	.	/	/
Cc1ccc(NP(=O)(Oc2ccccc2F)Oc2ccccc2F)cc1C	25.9	.	.	9.6	.	.	22.9	11.9	ADAM10 confirm=.;ADAM17 counter=.
CCC(C)C1NC(=O)C(NC(=O)C(CC(C)C)N(C)C(=O)C2CCCN2C(=O)C(C)O)C(C)OC(=O)C(Cc2ccc(OC)cc2)N(C)C(=O)C2CCCN2C(=O)C(CC(C)C)NC(=O)[C@H](C)C(=O)[C@H](C(C)C)OC(=O)CC1O (some centres not stated)	25.9	.	.	11.8	.	.	.	.	ADAM10 confirm=.;ADAM17 counter=.
CCOC(=O)C(O)(c1ccc(N(CC)S(=O)(=O)c2ccccc2)cc1)C(F)(F)F (configuration not stated)	27.0	.	.	13.6	.	.	.	.	ADAM10 confirm=.;ADAM17 counter=.
O=C(c1cc2c(s1)CCCC2)N1CCC2(CC1)OCCO2	.	.	.	.	.	.	/	/
O=C(c1ccc(C(F)(F)F)cc1)C1CCCN(Cc2ccc(CO)o2)C1 (configuration not stated)	.	.	.	.	.	.	/	/
COC(=O)C1=C(c2ccc(-c3ccccc3)c(F)c2)C[C@@H]2CC[C@H]1N2C(=O)NCCOc1ccc(OC)cc1	40.4	.	.	22.2	.	.	20.5	11.6	ADAM10 confirm=.;ADAM17 counter=.
CC(=O)OC[C@]12CCC(C)=C[C@H]1O[C@@H]1[C@H](O)[C@@H](OC(C)=O)[C@@]2(C)[C@]12CO2	.	.	.	.	.	.	/	/
COC(=O)C1=C(C(=O)OC)C2c3ccccc3C1c1ccccc12	.	.	.	10.7	.	.	.	.
COC(=O)C1=C(c2ccccc2OCc2ccccc2)C[C@@H]2CC[C@H]1N2C(=O)NCc1ccc(OC)c(OC)c1	.	.	.	11.8	.	.	.	.
COC(=O)C1=C(c2ccccc2OCc2ccccc2)C[C@@H]2CC[C@H]1N2C(=O)NCc1ccc(Cl)cc1	.	.	.	9.7	.	.	.	11.3
COc1ccc(C(=O)C2CCCN(Cc3cnc(C)s3)C2)cc1OC (configuration not stated)	.	.	.	.	.	.	/	/
N=C1c2ccccc2CN1c1ncccn1	.	.	.	.	.	.	/	/
COc1ccc(-n2nnnc2C(c2ccccc2)N2CCC3(CC2)C(=O)NCN3c2ccccc2)cc1 (configuration not stated)	.	.	/	.	.	.	/	/
COc1ccc(-n2nnnc2C(c2ccccc2OC(F)(F)F)N2CCC3(CC2)C(=O)NCN3c2ccccc2)cc1 (configuration not stated)	24.7	.	/	9.4	.	.	30.6	15.2	ADAM10 confirm=.;ADAM17 counter=.
Cc1onc(-c2ccccc2)c1C(=O)N1CCC2(CC1)OCCO2	.	.	.	.	.	.	/	/
CCCn1c(C(=O)c2ccccc2)nc2ccccc21	.	.	.	.	.	.	/	/
COC(=O)C1=C(c2ccc(-c3ccccc3)c(F)c2)C[C@@H]2CC[C@H]1N2C(=O)NCCc1ccccc1	.	.	.	9.0	.	.	.	.
